# Calls of active or inactive are those of the source.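 The calls were made as follows, unless noted: active = viability at or under a set limit in both replicates, limit being median viability minus 3 SD (cut at about 48% in these data, passing the limit was not always enough); inconclusive = at or under the limit in just one replicate; inactive = at or above the limit in both replicates.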
# Columns and labels:
# [1] = SK-BR-3 cell growth inhibitors, pilot screen, 24 h, human (AID 572;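 active = viability at or below 10% of carrier control in both of two separate runs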;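 also: compound exposure lasted between 18 and 24 h rather than exactly 24 h; 100% = carrier-treated control wells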); conditions: SK-BR-3 viability, CellTiter-Glo luminescence, at 10 µM, stronger effect = lower value
# [2] = HUVEC growth inhibition – cell-based, human, primary screen (AID 575;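 active = viability at or below 30% in both replicate assays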;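 also: 100% = median of untreated cell wells with 0.1% DMSO on each plate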); conditions: HUVEC proliferation, CellTiter-Glo luminescence, 72 h; at 10 µM; stronger effect = lower value
# Method in brief: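 Test system: primary human umbilical vein endothelial cells; medium: endothelial basal medium with 2% FBS plus growth supplements; dosing: 10 µM compound only; times: 72 h treatment at 37 °C; signal: CTG luminescence; read-out: % viability relative to median vehicle-well signal on each plate; control set: vehicle and MePR control wells; plate: 384-well, collagen-coated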
# [3] = growth inhibitors of H69AR lung tumor, primary screen, human, duplicate replicates (AID 580); conditions: H69AR lung tumor cells viability, ATP luminescence, 72 h; at 10 µM; stronger effect = lower value;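 also: 100% = mean luminescence of untreated wells and 0% = no signal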
# [4] = reversal of MRP1-mediated doxorubicin resistance, pilot screen, H69AR cells, doxorubicin co-treatment (AID 601;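 active = viability loss from added drug above about 55%, and viability with drug at most 40%, in both replicates, limit read from the data, passing the limit was not always enough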); conditions: CellTiter-Glo, 72 h, at 10 µM; for differential viability (reversal): stronger effect = higher value
# [5] = 384-well plate pilot, post-Golgi transport modulator project, inhibition of yeast transport mutant growth (AID 636; in the data active = inhibition above about 31%); conditions: absorbance 615 nm, about 18 h, stronger effect = higher value
# [6] = growth suppression of yeast trafficking mutant, preliminary HTS, modulators of trafficking downstream of Golgi apparatus project, 1536-format plate, OD 615 nm (AID 637; in the data active = inhibition above about 30%); conditions: yeast transport mutant growth, absorbance 615 nm, 18 h; stronger effect = higher value
# [7] = H69AR cells + 2 uM doxorubicin, measured here: viability with 2 uM doxorubicin, stronger effect = lower value
# [8] = H69AR cells, compound alone cytotoxicity
Compound,viability [1],viability [2],viability [3],differential viability (reversal) ([4]; H69AR cells + 2 uM doxorubicin),"viability [4, 7]","viability [4, 8]",inhibition [5],inhibition [6]
COc1cccc(OCc2nnc(SCC(=O)OCc3ccccc3)o2)c1,101% (inactive),108% (inactive),97% (inactive),5.81% (inactive),91.2%,97%,-6.93% (inactive),-3.09% (inactive)
COc1ccc(-c2nnn(CC(=O)c3ccc4c(c3)OCCO4)n2)cc1OC,92% (inactive),73.8% (inactive),81.5% (inactive),7.78% (inactive),73.7%,81.5%,-7.26% (inactive),0% (inactive)
CCOC(=O)CSc1nc2sc(C)c(C)c2c(=O)[nH]1,98% (inactive),101% (inactive),92.2% (inactive),-15.3% (inactive),108%,92.2%,-4.79% (inactive),13.3% (inactive)
Clc1ccc2c(c1)C(N1CCNCC1)=Nc1ccccc1O2,73% (inactive),46% (inactive),84.4% (inactive),11.4% (inactive),73%,84.4%,-1.3% (inactive),-3.83% (inactive)
Cc1ccc(OCC2Cn3c(nc4c3c(=O)n(C)c(=O)n4C)O2)cc1 (stereo unspecified),91% (inactive),96% (inactive),93% (inactive),-3% (inactive),96%,93%,-8.36% (inactive),2.91% (inactive)
Cc1csc(NC(=O)c2cccs2)n1,119% (inactive),93.9% (inactive),89.7% (inactive),3.83% (inactive),85.8%,89.7%,-1.43% (inactive),1.48% (inactive)
c1n[nH]c(SCCCCSc2ncn[nH]2)n1,101% (inactive),108% (inactive),108% (inactive),13.8% (inactive),93.9%,108%,-6.71% (inactive),2.91% (inactive)
O=C(Nc1cccnc1)Nc1ccc(F)c(Cl)c1,82% (inactive),86.6% (inactive),105% (inactive),4.77% (inactive),100%,105%,-2.19% (inactive),12% (inactive)
O=S(=O)(NC1CCCCC1NS(=O)(=O)c1ccc(F)cc1)c1ccc(F)cc1 (stereo unspecified),106% (inactive),91.2% (inactive),94.1% (inactive),-1.67% (inactive),95.8%,94.1%,-4.68% (inactive),6.07% (inactive)
CCCC(=O)Nc1c2c(nn1-c1ccc(OC)cc1)CS(=O)C2 (stereo unspecified),103% (inactive),109% (inactive),102% (inactive),9.39% (inactive),92.8%,102%,-2.73% (inactive),6.07% (inactive)
O=C(Nc1cnn(Cc2ccc(F)cc2)c1)c1cnccn1,117% (inactive),85.2% (inactive),98.8% (inactive),1.69% (inactive),97.1%,98.8%,-2.34% (inactive),3.93% (inactive)
COc1ccc(N2CCN(C(=O)Cc3ccc(-n4c(=O)[nH]c5ccccc5c4=O)cc3)CC2)cc1,103% (inactive),75.8% (inactive),94.7% (inactive),3.2% (inactive),91.5%,94.7%,0.26% (inactive),-3.11% (inactive)
CCn1c(SCC(=O)Nc2ccc3c(c2)OCO3)nnc1-c1ccccc1O,96% (inactive),92% (inactive),101% (inactive),13.5% (inactive),87.2%,101%,-1.69% (inactive),-0.33% (inactive)
COc1ccc(C2=CC(=O)OC3(CCCCC3)O2)cc1,97% (inactive),93.2% (inactive),56.5% (inactive),-28.8% (inactive),85.3%,56.5%,-9.18% (inactive),7.42% (inactive)
CCCCn1c(=O)[nH]c(=O)c2c1nc(COc1ccc(C#N)cc1)n2CCC,106% (inactive),83.1% (inactive),88% (inactive),11.3% (inactive),76.7%,88%,-1.04% (inactive),-2.46% (inactive)
Cc1c2cnn(CC(=O)N3CCN(c4ncccn4)CC3)c(=O)c2c(C)n1Cc1ccc(F)cc1,99% (inactive),106% (inactive),99.5% (inactive),2.37% (inactive),97.2%,99.5%,5.14% (inactive),-4.73% (inactive)
COc1ccccc1CNC(=O)Nc1cccs1,126% (inactive),63.8% (inactive),72.1% (inactive),5.65% (inactive),66.5%,72.1%,-0.78% (inactive),4.1% (inactive)
COc1cc(NC(=O)Nc2cccc(C(C)=O)c2)cc(OC)c1OC,109% (inactive),102% (inactive),92.4% (inactive),4.83% (inactive),87.6%,92.4%,-8.36% (inactive),-0.18% (inactive)
N[C@@H](C(=O)N[C@@H]1C(=O)N2C(C(=O)O)=C(Cl)CS[C@H]12)c1ccccc1,108% (inactive),98% (inactive),114% (inactive),10.7% (inactive),103%,114%,-2.6% (inactive),4.83% (inactive)
Cc1csc(NC(=O)c2ccccc2C(=O)O)n1,103% (inactive),108% (inactive),95.3% (inactive),-0.43% (inactive),95.8%,95.3%,-2.27% (inactive),1.27% (inactive)
Fc1cccc(Nc2cc(-n3cccn3)ncn2)c1,95% (inactive),72.5% (inactive),89.6% (inactive),-4.63% (inactive),94.3%,89.6%,-7.81% (inactive),-4.76% (inactive)
CCN(CC)CCNC(=O)c1ccc(NC(C)=O)cc1,136% (inactive),96.6% (inactive),94.8% (inactive),-6.82% (inactive),102%,94.8%,-1.69% (inactive),3.5% (inactive)
COC(=O)CCC(NC(=O)c1cc(-c2ccc3c(c2)OCCO3)oc1C)C(=O)OC (stereo unspecified),91% (inactive),74.8% (inactive),85.3% (inactive),3.48% (inactive),81.9%,85.3%,-6.44% (inactive),0.81% (inactive)
Cc1ccc(S(=O)(=O)N2CCN(c3nc(C)nc4sc(C)c(C)c34)CC2)cc1,95% (inactive),108% (inactive),99.5% (inactive),-2.76% (inactive),102%,99.5%,-3.73% (inactive),-0.73% (inactive)

Compound,viability [1],viability [2],viability [3],differential viability (reversal) ([4]; H69AR cells + 2 uM doxorubicin),"viability [4, 7]","viability [4, 8]",inhibition [5],inhibition [6]
NS(=O)(=O)c1cc2c(cc1Cl)NC(CSCc1ccccc1)=NS2(=O)=O,115% (inactive),89.2% (inactive),92.6% (inactive),2.97% (inactive),89.6%,92.6%,-4.29% (inactive),0.67% (inactive)
Cn1c(=O)[nH]c(=O)c2c1ncn2CCN1CCOCC1,96% (inactive),102% (inactive),99.1% (inactive),5.28% (inactive),93.8%,99.1%,-2.6% (inactive),-1.48% (inactive)
CCn1c(SCc2cc(=O)[nH]c3ccccc23)nc2c1c(=O)n(C)c(=O)n2C,95% (inactive),109% (inactive),92% (inactive),-3.81% (inactive),95.8%,92%,0.68% (inactive),-2.18% (inactive)
CC1(C2(O)CC(c3ccccc3)ON2)CCCCC1 (stereo unspecified),108% (inactive),95% (inactive),84.1% (inactive),-0.32% (inactive),84.4%,84.1%,-4.73% (inactive),-2.36% (inactive)
Cc1occc1-c1nnc(SCC(=O)N2CCOCC2)n1Cc1ccco1,106% (inactive),114% (inactive),101% (inactive),-2.24% (inactive),103%,101%,-2.93% (inactive),5.09% (inactive)
CCCN1CCN(C(=O)Cn2cccc2C(=O)c2ccccc2)CC1,84% (inactive),99.9% (inactive),100% (inactive),17.8% (inactive),82.2%,100%,-2.27% (inactive),1.27% (inactive)
CC1CCCC(C)N1CCNC(=O)C1CCN(S(=O)(=O)N2CCCCC2)CC1 (stereo unspecified),93% (inactive),110% (inactive),104% (inactive),13.1% (inactive),90.7%,104%,-1.2% (inactive),-2.55% (inactive)
CC(=O)OCC[N+](C)(C)C,102% (inactive),96.7% (inactive),92.5% (inactive),-8.23% (inactive),101%,92.5%,1.95% (inactive),-2.5% (inactive)
CC(C)(C)n1ncc2c(=O)n(CC(=O)NCc3ccccc3)cnc21,90% (inactive),54.7% (inactive),15.5% (active),-48.5% (inactive),63.9%,15.5%,-1.2% (inactive),-1.27% (inactive)
CCc1n[nH]c2c1C(=O)CC(C)(C)C2,73% (inactive),106% (inactive),89.1% (inactive),-1.54% (inactive),90.6%,89.1%,2% (inactive),6% (inactive)
Cn1c(=O)c2c(ncn2CC(O)CO)n(C)c1=O (stereo unspecified),117% (inactive),92.8% (inactive),107% (inactive),12.3% (inactive),95%,107%,-5.45% (inactive),3% (inactive)
C=CCc1ccccc1OCC(O)CNC(C)C (stereo unspecified),82% (inactive),70.1% (inactive),91.3% (inactive),-8.68% (inactive),100%,91.3%,-2.34% (inactive),1.67% (inactive)
Cc1cc(NS(=O)(=O)c2ccc(NC(=O)Nc3ccc4c(c3)OCO4)cc2)no1,80% (inactive),101% (inactive),92.6% (inactive),-0.555% (inactive),93.2%,92.6%,-6.49% (inactive),0.55% (inactive)
Cc1ccc(CN2CCN(C(=O)C3CCC3)CC2)cc1,88% (inactive),102% (inactive),97% (inactive),4.13% (inactive),92.9%,97%,-8.49% (inactive),2.36% (inactive)
O=C(NCc1nc2ccccc2[nH]1)c1ccc(Cl)c(S(=O)(=O)N2CCCC2)c1,99% (inactive),79.2% (inactive),96.8% (inactive),-3.96% (inactive),101%,96.8%,0.55% (inactive),-4.35% (inactive)
CCOC(=O)CNC(=O)CSc1nnnn1-c1cc(C)ccc1C,105% (inactive),105% (inactive),110% (inactive),12.1% (inactive),98.1%,110%,-2.08% (inactive),-1.48% (inactive)
CCOC(=O)C(C#N)C(c1cccnc1)c1c(C)[nH][nH]c1=O (stereo unspecified),77% (inactive),107% (inactive),105% (inactive),9.4% (inactive),95.7%,105%,-7.43% (inactive),4% (inactive)
C=CCC1(O)C(=O)Nc2ccccc21 (stereo unspecified),93% (inactive),108% (inactive),98.2% (inactive),18.9% (inactive),79.4%,98.2%,-5.2% (inactive),1.82% (inactive)
C=CCn1c(SCC(=O)Nc2ccc3c(c2)OCO3)nc2ccccc2c1=O,73% (inactive),83.9% (inactive),84.2% (inactive),2.04% (inactive),82.1%,84.2%,-3.84% (inactive),-1.27% (inactive)
C/C(=C\c1ccco1)C1C(C#N)=C(N)OC2=C1C(=O)CC(C)(C)C2 (stereo unspecified),110% (inactive),108% (inactive),80.1% (inactive),-9.17% (inactive),89.2%,80.1%,-7.43% (inactive),1.09% (inactive)
COc1cc2c(cc1OC)CN(CC(=O)Nc1cccc(C)c1)CC2,117% (inactive),90.4% (inactive),93.1% (inactive),9.21% (inactive),83.9%,93.1%,0.14% (inactive),-7.9% (inactive)
CCCOc1cccc(NC(=O)c2c(-c3ccccc3)noc2C)c1,94% (inactive),89.7% (inactive),86.7% (inactive),-15.2% (inactive),102%,86.7%,0.78% (inactive),-1.97% (inactive)
CN(c1ccccc1C(=O)NCC1CCCO1)S(C)(=O)=O (stereo unspecified),67% (inactive),103% (inactive),101% (inactive),11.2% (inactive),90%,101%,-4.11% (inactive),2.36% (inactive)
